Source: ChEMBL document CHEMBL1131201, “N-(benzyloxycarbonyl)glycine esters and amides as new anticonvulsants” (J Med Chem, 1998)

Tests used:
Mus musculus [1] = test: Clonic seizures was evaluated after 0.5 hr in 3-mercaptopropionic acid test in mice at a dose of 119 mg/kg; format: functional
In short: (§1)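 Male NMRI mice (18-25 g). Test compound dissolved in DMSO, given ip at 2 mL/kg. Convulsant given 30 min or 3 h later: pentylenetetrazole (85 or 120 mg/kg) sc in saline, or 3-mercaptopropionic acid 40 mg/kg ip in saline. Mice caged singly and watched 30 min. Clonic and tonic seizures and deaths counted, expressed as % of animals.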

Mus musculus [2] = test: Clonic seizures was evaluated after 0.5 hr in pentylenetetrazole test in mice at a dose of 120 mg/kg; format: functional; in short: as §1
Mus musculus [3] = test: Clonic seizures was evaluated after 0.5 hr in pentylenetetrazole test in mice at a dose of 85 mg/kg; format: functional
Mus musculus [4] = test: Clonic seizures was evaluated after 3h in 3-mercaptopropionic acid test in mice at a dose of 119 mg/kg; format: functional; in short: as §1
Mus musculus [5] = test: Clonic seizures was evaluated after 3h in pentylenetetrazole test in mice at a dose of 85 mg/kg; format: functional
Mus musculus [6] = test: Compound was tested for anticonvulsant activity in maximal electroshock seizure(MES) test after 3 hours upon intraperitoneal administration to mice; format: functional; settings: ip
In short: (§2)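 Male OF1 mice (15-25 g), free access to water only during testing. Compound given ip and maximal electroshock applied at 30 min or 3 h. Typically 8-10 mice per compound, dose and time point. Screening at initial 0.4 mmol/kg, scored as protected/tested.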

Mus musculus [7] = test: Compound was tested for anticonvulsant activity in maximal electroshock seizure(MES) test after 30 min upon intraperitoneal administration to mice; format: functional; settings: ip, 0.5 h; in short: as §2
Mus musculus [8] = test: Tonic seizures was evaluated after 0.5 hr in 3-mercaptopropionic acid test in mice at a dose of 119 mg/kg; format: functional
In short: (§3)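 Male NMRI mice (18-25 g) received test agent ip at 119 mg/kg, dissolved in DMSO, 2 mL/kg. 40 mg/kg 3-mercaptopropionic acid in saline was injected ip 30 min or 3 h later. Percentage of animals with tonic seizures was recorded.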

Mus musculus [9] = test: Tonic seizures was evaluated after 0.5 hr in pentylenetetrazole test at a dose of 120 mg/kg; format: functional
In short: (§4)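 Male NMRI mice (18-25 g) were dosed ip at 119 mg/kg in DMSO (2 mL/kg). At 30 min or 3 h, pentylenetetrazole in saline was given sc at 85 or 120 mg/kg (the convulsant dose named in each line). Mice were observed individually for 30 min, with clonic and tonic seizures and deaths noted as percent of animals.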

Mus musculus [10] = test: Tonic seizures was evaluated after 0.5 hr in pentylenetetrazole test at a dose of 85 mg/kg; format: functional; in short: as §4
Mus musculus [11] = test: Tonic seizures was evaluated after 0.5 hr in strychnine test in mice at a dose of 119 mg/kg; format: functional
In short: (§5)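 Male NMRI mice (18-25 g) were dosed ip at 119 mg/kg in DMSO (2 mL/kg). At 30 min or 3 h, strychnine chlorhydrate in saline was given sc (1.2 mg/mL, 1 mL/kg). Mice were observed individually for 30 min, with tonic seizures and lethality recorded as percent of animals.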

Mus musculus [12] = test: Tonic seizures was evaluated after 3h in 3-mercaptopropionic acid test in mice at a dose of 119 mg/kg; format: functional; in short: as §3
Mus musculus [13] = test: Tonic seizures was evaluated after 3h in pentylenetetrazole test at a dose of 85 mg/kg; format: functional; in short: as §4
Mus musculus [14] = test: Tonic seizures was evaluated after 3h in strychnine test in mice at a dose of 119 mg/kg; format: functional; in short: as §5
[15] = Lethality was evaluated after 0.5 hr in 3-mercaptopropionic acid test in mice at a dose of 119 mg/kg; format: ADME, organism-based; design: dose 119 mg/kg; settings: mouse, in vivo
In short: (§6)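 Male NMRI mice (18-25 g, bred in-house) got test compound ip at 119 mg/kg, dissolved in DMSO and given at 2 mL/kg. At 30 min or 3 h after dosing, 3-mercaptopropionic acid in saline was injected ip at 40 mg/kg. Deaths were recorded and reported as percent lethality.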

[16] = Lethality was evaluated after 0.5 hr in pentylenetetrazole test in mice at a dose of 120 mg/kg; format: ADME, organism-based; design: dose 120 mg/kg; settings: mouse, in vivo
In short: (§7)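 Male NMRI mice (18-25 g) got compound ip at 119 mg/kg in DMSO (2 mL/kg). At 30 min or 3 h after dosing, pentylenetetrazole in saline was given sc at 85 or 120 mg/kg. Mice were caged singly and watched for 30 min, noting clonic and tonic seizures and deaths. Lethality is given as a percentage.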

[17] = Lethality was evaluated after 0.5 hr in pentylenetetrazole test in mice at a dose of 85 mg/kg; format: ADME, organism-based; design: dose 85 mg/kg; settings: mouse, in vivo; in short: as §7
[18] = Lethality was evaluated after 0.5 hr in strychnine test in mice at a dose of 119 mg/kg; format: ADME, organism-based; design: dose 119 mg/kg; settings: mouse, in vivo
In short: (§8)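 Male NMRI mice (18-25 g) got compound ip at 119 mg/kg in DMSO (2 mL/kg). At 30 min or 3 h after dosing, strychnine chlorhydrate in saline (1.2 mg/mL) was injected sc at 1 mL/kg. Mice were caged singly and observed for 30 min, recording seizure onset, tonic seizures and lethality (%).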

[19] = Lethality was evaluated after 3h in 3-mercaptopropionic acid test in mice at a dose of 119 mg/kg; format: ADME, organism-based; design: dose 119 mg/kg; settings: mouse, in vivo; in short: as §6
[20] = Lethality was evaluated after 3h in pentylenetetrazole test in mice at a dose of 85 mg/kg; format: ADME, organism-based; design: dose 85 mg/kg; settings: mouse, in vivo; in short: as §7
[21] = Lethality was evaluated after 3h in strychnine test in mice at a dose of 119 mg/kg; format: ADME, organism-based; design: dose 119 mg/kg; settings: mouse, in vivo; in short: as §8
[22] = Lipophilicity value was evaluated; format: physicochemical; settings: RP-HPLC
In short: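 Lipophilicity by RP-HPLC on a C18 column at 1.0 mL/min. Mobile phases were 10-50% […] with 50-90% 0.01 M phosphate buffer pH 7.4. Triplicate runs per eluent. log k_o extrapolated from at least four eluent compositions. ClogP also calculated.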

O=C(CNC(=O)OCc1ccccc1)NCc1ccccc1
Clonic seizures (Mus musculus [1]): 83% | Clonic seizures (Mus musculus [2]): 83% | Clonic seizures (Mus musculus [3]): 67% | Clonic seizures (Mus musculus [4]): 100% | Clonic seizures (Mus musculus [5]): 80% | ED50 (Mus musculus [6]): 11.6 mg/kg | ED50 (Mus musculus [7]): 4.8 mg/kg | Tonic seizures (Mus musculus [8]): 17% | Tonic seizures (Mus musculus [9]): 0% | Tonic seizures (Mus musculus [10]): 0% | Tonic seizures (Mus musculus [11]): 33% | Tonic seizures (Mus musculus [12]): 0% | Tonic seizures (Mus musculus [13]): 70% | Tonic seizures (Mus musculus [14]): 80% | Lethality [15]: 0% | Lethality [16]: 50% | Lethality [17]: 22% | Lethality [18]: 17% | Lethality [19]: 30% | Lethality [20]: 60% | Lethality [21]: 80% | Log Ko [22]: 3.5
